According to ChEMBL document CHEMBL1141402 (J Med Chem, 2007):
The source made the active and inactive calls. Residues, ends and D or L forms follow the SMILES beside them.

Legend:
Mu-type opioid receptor [1] = biological target: Mu-type opioid receptor (Homo sapiens, UniProt P35372); test: Activity at mu opioid receptor assessed as increase in calcium level in CHO cells by aequorin luminescence based calcium assay; assay type: functional, cell-based
[2] = biological target: T1, Delta-type opioid receptor (Homo sapiens, UniProt P41143); test: Activity at delta opioid receptor assessed as increase in calcium level in CHO cells by aequorin luminescence based calcium assay; assay type: functional, cell-based
T1 sequence (P41143 whole entry): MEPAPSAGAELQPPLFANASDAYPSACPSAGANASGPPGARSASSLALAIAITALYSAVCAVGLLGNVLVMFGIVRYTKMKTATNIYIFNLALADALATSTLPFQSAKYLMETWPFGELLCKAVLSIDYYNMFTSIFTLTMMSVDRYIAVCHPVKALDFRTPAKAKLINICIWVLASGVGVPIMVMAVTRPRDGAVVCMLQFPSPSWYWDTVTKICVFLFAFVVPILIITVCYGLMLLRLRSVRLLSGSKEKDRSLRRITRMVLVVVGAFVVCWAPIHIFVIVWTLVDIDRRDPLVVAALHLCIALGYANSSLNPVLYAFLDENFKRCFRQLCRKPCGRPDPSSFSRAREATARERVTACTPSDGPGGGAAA

Mu-type opioid receptor [3] = biological target: Mu-type opioid receptor (Cavia porcellus, UniProt P97266); test: Agonist activity at mu opioid receptor by inhibition of electrically evoked muscle contraction in guinea pig ileum; assay type: functional, tissue-based
Chain of Mu-type opioid receptor (Cavia porcellus, UniProt P97266) (P97266 whole entry): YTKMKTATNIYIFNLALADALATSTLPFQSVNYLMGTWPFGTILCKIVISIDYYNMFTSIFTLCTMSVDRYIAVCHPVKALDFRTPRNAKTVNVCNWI

[4] = biological target: Delta-type opioid receptor (Mus musculus) (UniProt P32300); test: (§1) Agonist activity at delta opioid receptor by inhibition of electrically evoked muscle contraction in isolated mouse vas deferens; assay type: functional, tissue-based
Chain of Delta-type opioid receptor (Mus musculus) (P32300 whole entry): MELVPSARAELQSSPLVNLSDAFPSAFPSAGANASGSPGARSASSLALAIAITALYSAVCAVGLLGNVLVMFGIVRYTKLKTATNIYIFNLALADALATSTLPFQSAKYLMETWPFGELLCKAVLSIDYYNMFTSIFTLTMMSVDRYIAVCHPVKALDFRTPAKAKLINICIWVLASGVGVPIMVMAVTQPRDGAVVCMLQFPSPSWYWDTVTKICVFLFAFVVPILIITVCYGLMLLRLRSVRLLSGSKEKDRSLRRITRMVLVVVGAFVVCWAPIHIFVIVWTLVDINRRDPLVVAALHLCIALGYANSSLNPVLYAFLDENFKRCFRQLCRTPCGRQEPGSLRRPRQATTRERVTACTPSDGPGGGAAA
In short: (§2)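 Mouse vas deferens from adult male Swiss Webster mice (30-50 g), killed by cervical dislocation. Field stimulation used 1 ms pulse trains at 0.15 Hz. IC50 taken from the twitch-height reduction across doses.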

[5] = biological target: Delta-type opioid receptor (Mus musculus) (UniProt P32300); test: Antagonist activity at delta opioid receptor by inhibition of DPDPE-induced muscle contraction in isolated mouse vas deferens; assay type: functional, tissue-based
Mus musculus [6] = species on record: Mus musculus; test: Antinociceptive activity in Swiss Albino mouse assessed as effect on paw licking by hot plate method at 10 ug; assay type: functional
In short: (§3)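 Mice given peptide i.c.v. in 0.9% NaCl, then put on a 55 ± 0.5 °C hot plate 5 min later. Latencies to paw licking, rearing and jumping recorded with a 240 s cut-off and converted to %MPE against saline control latencies. 10 mice per group; one-way ANOVA with Student-Newman-Keuls post hoc.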

Mus musculus [7] = species on record: Mus musculus; test: Antinociceptive activity in Swiss Albino mouse assessed as effect on rearing by hot plate method at 10 ug; assay type: functional; in short: as §3
Mus musculus [8] = species on record: Mus musculus; test: Antinociceptive activity in Swiss Albino mouse assessed as effect on jumping by hot plate method at 10 ug; assay type: functional; in short: as §3
[9] = biological target: T1, Delta-type opioid receptor; test: Antagonist activity against delta opioid receptor assessed as effect on deltorphin-2-induced calcium response in CHO cells by aequorin luminescence based calcium assay; assay type: functional, cell-based; conditions: read-out: pA2 (converted)
In short: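 CHO cells expressing DOR and aequorin. Compounds in BSA medium, then 25 000 cells injected per well. Luminescence recorded for 30 s, cells lysed with 0.3% Triton X-100 and read for a further 15 s. Signal given as fractional luminescence (agonist peak over agonist plus lysis total), from concentration-response curves. Three independent experiments, each in duplicate.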

Mu-type opioid receptor [10] = biological target: Mu-type opioid receptor (Rattus norvegicus, UniProt P33535); test: Displacement of [3H]DAMGO from mu opioid receptor in rat brain membrane; assay type: cell membranes
Chain of Mu-type opioid receptor (Rattus norvegicus, UniProt P33535) (P33535 whole entry): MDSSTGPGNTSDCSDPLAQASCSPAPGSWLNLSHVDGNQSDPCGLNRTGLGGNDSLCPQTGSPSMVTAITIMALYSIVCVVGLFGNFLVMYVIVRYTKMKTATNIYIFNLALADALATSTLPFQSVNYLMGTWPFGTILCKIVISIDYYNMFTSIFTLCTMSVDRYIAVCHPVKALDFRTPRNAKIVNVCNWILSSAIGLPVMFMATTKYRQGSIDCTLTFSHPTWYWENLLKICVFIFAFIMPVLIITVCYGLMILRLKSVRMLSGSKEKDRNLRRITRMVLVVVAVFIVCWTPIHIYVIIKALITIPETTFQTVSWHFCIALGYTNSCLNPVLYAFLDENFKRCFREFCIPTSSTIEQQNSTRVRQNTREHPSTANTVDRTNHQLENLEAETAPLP
In short: (§4)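 Rat brain membranes incubated for 2 h at 0 °C with [3H]DAMGO (0.72 nM; µ) or [3H]DSLET (0.78 nM; δ). IC50 read from log dose-displacement curves. […] Three to four determinations.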

[11] = biological target: Mu-type opioid receptor (Cavia porcellus) (UniProt P97266); test: Antagonist activity at mu opioid receptor by inhibition of TAPP-induced muscle contraction in guinea pig ileum; assay type: functional, tissue-based
Chain of Mu-type opioid receptor (Cavia porcellus) (P97266 whole entry): as the sequence (P97266 whole entry) above

Mus musculus [12] = species on record: Mus musculus; test: Antagonist effect on endomorphin-2-induced paw licking in Swiss Albino mouse by hot plate method; assay type: functional, organism-based
In short: (§5)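 Mice dosed i.c.v. into the left lateral ventricle, drugs dissolved in 0.9% NaCl; test compound given against endomorphin-2 (3 µg/animal) or DAMGO. Placed on a 55 ± 0.5 °C hot plate 5 min after injection. Latencies to paw licking, rearing and jumping recorded with a 240 s cut-off and expressed as %MPE from control (saline) and test latencies. 10 mice per group; two-way ANOVA with Student-Newman-Keuls.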

Mus musculus [13] = species on record: Mus musculus; test: Antagonist effect on endomorphin-2-induced rearing in Swiss Albino mouse by hot plate method; assay type: functional, organism-based; in short: as §5
Mus musculus [14] = species on record: Mus musculus; test: Antagonist effect on endomorphin-2-induced jumping in Swiss Albino mouse by hot plate method; assay type: functional, organism-based; in short: as §5
Mus musculus [15] = species on record: Mus musculus; test: Antagonist effect on DAMGO-induced paw licking in Swiss Albino mouse by hot plate method; assay type: functional, organism-based; in short: as §5
Mus musculus [16] = species on record: Mus musculus; test: Antagonist effect on DAMGO-induced rearing in Swiss Albino mouse by hot plate method; assay type: functional, organism-based; in short: as §5
Mus musculus [17] = species on record: Mus musculus; test: Antagonist effect on DAMGO-induced jumping in Swiss Albino mouse by hot plate method; assay type: functional, organism-based; in short: as §5
[18] = biological target: Mu-type opioid receptor (Cavia porcellus) (UniProt P97266); test: Agonist activity at mu opioid receptor by inhibition of TAPP-induced muscle contraction in guinea pig ileum at upto 10 uM; assay type: functional, tissue-based
In short: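 A 2-3 cm segment taken at least 10 cm from the ileocecal junction and mounted in a 20 mL bath of modified Krebs' buffer (NaCl 150, KCl 4.3, CaCl2 1.25, MgCl2 1.0, NaH2PO4 1.7, NaHCO3 25.0, glucose 11.0 mM). Buffer gassed with 95% O2/5% CO2 at 37 °C. Stimulated at 10 pulses/min, 4 ms each, with force-transducer recording. IC50 obtained by regression of the concentration-response curve.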

[19] = biological target: Delta-type opioid receptor (Rattus norvegicus, UniProt P33533); test: Displacement of [3H]DSLET from delta opioid receptor in rat brain membrane; assay type: cell membranes; in short: as §4
Chain of Delta-type opioid receptor (Rattus norvegicus, UniProt P33533) (P33533 whole entry): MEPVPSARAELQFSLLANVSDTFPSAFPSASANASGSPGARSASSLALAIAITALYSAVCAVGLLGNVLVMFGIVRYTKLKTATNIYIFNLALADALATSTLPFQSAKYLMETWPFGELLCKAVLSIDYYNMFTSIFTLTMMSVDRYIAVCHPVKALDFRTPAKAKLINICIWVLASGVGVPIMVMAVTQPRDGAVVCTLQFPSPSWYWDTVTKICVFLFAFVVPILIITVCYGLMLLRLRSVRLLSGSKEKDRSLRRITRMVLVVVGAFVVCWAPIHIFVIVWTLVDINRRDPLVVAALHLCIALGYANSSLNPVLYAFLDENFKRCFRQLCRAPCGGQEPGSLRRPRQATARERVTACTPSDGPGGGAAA

[20] = biological target: Delta-type opioid receptor (Mus musculus, UniProt P32300); test: as §1; assay type: functional, tissue-based; in short: as §2
Chain of Delta-type opioid receptor (Mus musculus, UniProt P32300) (P32300 whole entry): as the sequence (P32300 whole entry) above

Chain of Mu-type opioid receptor (Homo sapiens, UniProt P35372) (P35372 whole entry): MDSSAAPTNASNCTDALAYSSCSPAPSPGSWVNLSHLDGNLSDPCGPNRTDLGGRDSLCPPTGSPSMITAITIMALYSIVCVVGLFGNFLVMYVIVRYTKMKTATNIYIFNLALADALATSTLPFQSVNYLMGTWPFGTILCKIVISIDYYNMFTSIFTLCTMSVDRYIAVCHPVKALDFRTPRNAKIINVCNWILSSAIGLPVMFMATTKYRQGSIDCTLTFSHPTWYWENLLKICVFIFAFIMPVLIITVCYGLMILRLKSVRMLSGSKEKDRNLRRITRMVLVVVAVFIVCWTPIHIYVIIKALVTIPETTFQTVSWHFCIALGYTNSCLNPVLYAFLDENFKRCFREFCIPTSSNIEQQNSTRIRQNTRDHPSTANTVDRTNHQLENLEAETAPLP

NC(=O)[C@@H](Cc1cccc2ccccc12)NC(=O)[C@H](Cc1c[nH]c2ccccc12)NC(=O)[C@@H]1CCCN1C(=O)[C@@H](N)Cc1ccc(O)cc1
EC50 (Mu-type opioid receptor [1]): 0.0821 µM
EC50 [2]: > 1 µM
IC50 (Mu-type opioid receptor [3]): 4.18 µM
Activity ([4]; filed as partial agonist): Partial agonist

Cc1cc(C[C@H](N)C(=O)N2CCC[C@H]2C(=O)N[C@@H](Cc2c[nH]c3ccccc23)C(=O)N[C@H](Cc2cccc3ccccc23)C(N)=O)cc(C)c1O
Ke [5]: 62.4 nM

Cc1cc(O)cc(C)c1C[C@H](N)C(=O)N1CCC[C@H]1C(=O)N[C@@H](Cc1c[nH]c2ccccc12)C(=O)N[C@H](Cc1cccc2ccccc12)C(N)=O [listing 1 of 2 here]
Activity (Mus musculus [6]): 5.35%
Activity (Mus musculus [7]): 10.6%
Activity (Mus musculus [8]): 23.2%

NC(=O)[C@H](Cc1ccccc1)NC(=O)[C@H](Cc1c[nH]c2ccccc12)NC(=O)[C@@H]1CCCN1C(=O)[C@@H](N)Cc1ccc(O)cc1 [ENDOMORPHIN-1]
Activity (Mus musculus [6]): 5.99%
Activity (Mus musculus [7]): 12%
Activity (Mus musculus [8]): 40.8%

NC(=O)[C@@H](Cc1ccc2ccccc2c1)NC(=O)[C@H](Cc1c[nH]c2ccccc12)NC(=O)[C@@H]1CCCN1C(=O)[C@@H](N)Cc1ccc(O)cc1
EC50 (Mu-type opioid receptor [1]): 0.248 µM
EC50 [2]: > 1 µM
IC50 (Mu-type opioid receptor [3]): 3.47 µM
IC30 [4]: 4.18 µM
Activity ([4]; filed as partial agonist): Partial agonist

Cc1cc(O)cc(C)c1C[C@H](N)C(=O)N1CCC[C@H]1C(=O)N[C@@H](Cc1c[nH]c2ccccc12)C(=O)N[C@H](Cc1cccc2ccccc12)C(N)=O [listing 2 of 2 here]
EC50 (Mu-type opioid receptor [1]): 0.00115 µM
Kb [9]: 0.00257 µM
IC50 (Mu-type opioid receptor [3]): 0.0158 µM

Cc1cc(O)cc(C)c1C[C@H](N)C(=O)N1CCC[C@H]1C(=O)N[C@@H](Cc1c[nH]c2ccccc12)C(=O)N[C@H](Cc1ccc2ccccc2c1)C(N)=O (HELM PEPTIDE1{[Cc1cc(O)cc(C)c1C[C@H](N)C(=O)[*:2]].P.W.[O=C([C@@H](Cc1ccc2ccccc2c1)N[*:1])[*:2]].[am]}$$$$V2.0) [listing 1 of 2 here]
EC50 [2]: 0.0293 µM
Ki (Mu-type opioid receptor [10]): 0.00238 µM

Cc1cc(C[C@H](N)C(=O)N2CCC[C@H]2C(=O)N[C@@H](Cc2ccccc2)C(=O)N[C@H](Cc2cccc3ccccc23)C(N)=O)cc(C)c1O
Ke [11]: 14.9 nM
Ke [5]: 227 nM
Activity (Mus musculus [12]): Dose-dependent effect
Activity (Mus musculus [13]): Dose-dependent effect
Activity (Mus musculus [14]): Dose-dependent effect
Activity (Mus musculus [15]): Dose-dependent effect
Activity (Mus musculus [16]): Dose-dependent effect
Activity (Mus musculus [17]): Dose-dependent effect

Cc1cc(C[C@H](N)C(=O)N2CCC[C@H]2C(=O)N[C@@H](Cc2c[nH]c3ccccc23)C(=O)N[C@H](Cc2ccc3ccccc3c2)C(N)=O)cc(C)c1O
Ke [11]: 8.27 nM
Activity ([4]; filed as partial agonist): Partial agonist
Activity (Mus musculus [12]): Dose-dependent effect
Activity (Mus musculus [13]): Dose-dependent effect
Activity (Mus musculus [14]): Dose-dependent effect
Activity (Mus musculus [15]): Dose-dependent effect
Activity (Mus musculus [16]): Dose-dependent effect
Activity (Mus musculus [17]): Dose-dependent effect
Activity [18]: inactive

Cc1cc(O)cc(C)c1C[C@H](N)C(=O)N1CCC[C@H]1C(=O)N[C@@H](Cc1ccccc1)C(=O)N[C@H](Cc1cccc2ccccc12)C(N)=O [listing 1 of 2 here]
Activity (Mus musculus [6]): 0.13%
Activity (Mus musculus [7]): 1.06%
Activity (Mus musculus [8]): 2.73%

Cc1cc(O)cc(C)c1C[C@H](N)C(=O)N1CCC[C@H]1C(=O)N[C@@H](Cc1ccccc1)C(=O)N[C@H](Cc1cccc2ccccc12)C(N)=O [listing 2 of 2 here]
EC50 [2]: 0.00355 µM
Ki (Mu-type opioid receptor [10]): 0.00124 µM
Ki [19]: 0.0271 µM

NC(=O)[C@@H](Cc1cccc2ccccc12)NC(=O)[C@H](Cc1ccccc1)NC(=O)[C@@H]1CCCN1C(=O)[C@@H](N)Cc1ccc(O)cc1
EC50 [2]: > 1 µM
Ke [11]: 1250 nM
IC50 [20]: > 10 µM
Activity (Mus musculus [6]): 0%
Activity (Mus musculus [7]): 0.31%
Activity (Mus musculus [8]): 0.8%

NC(=O)[C@@H](Cc1ccc2ccccc2c1)NC(=O)[C@H](Cc1ccccc1)NC(=O)[C@@H]1CCCN1C(=O)[C@@H](N)Cc1ccc(O)cc1 (HELM PEPTIDE1{Y.P.F.[O=C([C@@H](Cc1ccc2ccccc2c1)N[*:1])[*:2]].[am]}$$$$V2.0)
EC50 [2]: > 1 µM
Ke [11]: 1260 nM
Activity [4]: inactive
Activity (Mus musculus [6]): 0.13%
Activity (Mus musculus [7]): 0.09%
Activity (Mus musculus [8]): 2.5%

Cc1cc(O)cc(C)c1C[C@H](N)C(=O)N1CCC[C@H]1C(=O)N[C@@H](Cc1ccccc1)C(=O)N[C@H](Cc1ccc2ccccc2c1)C(N)=O (HELM PEPTIDE1{[Cc1cc(O)cc(C)c1C[C@H](N)C(=O)[*:2]].P.F.[O=C([C@@H](Cc1ccc2ccccc2c1)N[*:1])[*:2]].[am]}$$$$V2.0)
EC50 [2]: 0.0155 µM
Ke [11]: 5.86 nM
Ke [5]: 250 nM
Ki (Mu-type opioid receptor [10]): 0.00152 µM
Activity (Mus musculus [6]): 0.09%
Activity (Mus musculus [7]): 0.18%
Activity (Mus musculus [8]): 1.54%
Activity (Mus musculus [12]): Dose-dependent effect
Activity (Mus musculus [13]): Dose-dependent effect
Activity (Mus musculus [14]): Dose-dependent effect
Activity (Mus musculus [15]): Dose-dependent effect
Activity (Mus musculus [16]): Dose-dependent effect
Activity (Mus musculus [17]): Dose-dependent effect
Activity [18]: inactive

Cc1cc(O)cc(C)c1C[C@H](N)C(=O)N1CCC[C@H]1C(=O)N[C@@H](Cc1c[nH]c2ccccc12)C(=O)N[C@H](Cc1ccc2ccccc2c1)C(N)=O (HELM PEPTIDE1{[Cc1cc(O)cc(C)c1C[C@H](N)C(=O)[*:2]].P.W.[O=C([C@@H](Cc1ccc2ccccc2c1)N[*:1])[*:2]].[am]}$$$$V2.0) [listing 2 of 2 here]
Activity (Mus musculus [6]): 0.17%
Activity (Mus musculus [7]): 0.49%
Activity (Mus musculus [8]): 0.58%
